Several values for one entry are separate records, joined by “and”; a condition that tells them apart may be missing. Equal values may be shown once.
Legend:
786-0 = test: Cytotoxicity against NCI tumor panel, 786-0 renal cancer cell line; type: functional, cell-based; conditions: Homo sapiens
Procedure, shortened: (§1)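 NCI cell-line panel screen run by the National Cancer Institute; sulforhodamine B (SRB) readout after 48-h drug incubation.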

A549 = test: Cytotoxicity against NCI tumor panel, A-549/ATCC non small-cell lung cancer cell line; type: functional, cell-based; conditions: Homo sapiens; procedure, shortened: as §1
A498 = test: Cytotoxicity against NCI tumor panel, A-498 renal cancer cell line; type: functional, cell-based; conditions: Homo sapiens; procedure, shortened: as §1
ACHN = test: Cytotoxicity against NCI tumor panel, ACHN renal cancer cell line; type: functional, cell-based; conditions: Homo sapiens; procedure, shortened: as §1
CCRF-CEM = test: Cytotoxicity against NCI tumor panel, CCRF-CEM leukemia cell line; type: functional, cell-based; conditions: Homo sapiens; procedure, shortened: as §1
COLO 205 = test: Cytotoxicity against NCI tumor panel, COLO 205 colon cancer cell line; type: functional, cell-based; conditions: Homo sapiens; procedure, shortened: as §1
DU-145 = test: Cytotoxicity against NCI tumor panel, DU145 prostate cancer cell line; type: functional, cell-based; conditions: Homo sapiens; procedure, shortened: as §1
HCT-116 = test: Cytotoxicity against NCI tumor panel, HCT116 colon cancer cell line; type: functional, cell-based; conditions: Homo sapiens; procedure, shortened: as §1
K562 = test: Cytotoxicity against NCI tumor panel, K-562 leukemia cell line; type: functional, cell-based; conditions: Homo sapiens
Procedure, shortened: (§2)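 Performed by NCI with the sulforhodamine B (SRB) method on its human tumour cell panel, using a 48-h drug incubation.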

M14 = test: Cytotoxicity against NCI tumor panel, M14 melanoma cancer cell line; type: functional, cell-based; conditions: Homo sapiens; procedure, shortened: as §2
LOX IMVI = test: Cytotoxicity against NCI tumor panel, […] melanoma cancer cell line; type: functional, cell-based; conditions: Homo sapiens; procedure, shortened: as §2
MDA-MB-435 = test: Cytotoxicity against NCI tumor panel, MDA-MB-435 breast cancer cell line; type: functional, cell-based; conditions: Homo sapiens; procedure, shortened: as §2
Mus musculus [1] = test: Haematological effects in mice dose administered intraperitoneally; type: functional
Procedure, shortened: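 Non-tumor-bearing female CDF1 mice, 10 per group. Drugs were dissolved in DMSO, diluted in 30% DMSO/0.5% glucose, and given as a single ip dose on day 1 (doses per kg). Blood was sampled on day 27 for WBC, platelet, RBC and MCHC counts. Values are medians of 10 mice.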

MOLT-4 = test: Cytotoxicity against NCI tumor panel, MOLT-4 leukemia cell line; type: functional, cell-based; conditions: Homo sapiens; procedure, shortened: as §2
MCF7 = test: Cytotoxicity against NCI tumor panel, MCF-7 breast cancer cell line; type: functional, cell-based; conditions: Homo sapiens; procedure, shortened: as §2
Mus musculus [2] = species on record: Mus musculus; test: Mice bearing B16BL6 leukemia at a dose 100; type: functional; conditions: in the assay text read “melanoma” for “leukemia”
Procedure, shortened: (§3)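 Female BDF1 mice (4-6 weeks old, 8 per group) were inoculated ip with 10⁶ B16BL6 melanoma cells on day 0. Drugs in dimethylacetamide were diluted in DMA:Cremophor:water (1:5:44) and given ip at 0.1 mL on days 1, 5 and 9 (doses per kg). Read-outs were %ILS = (T/C − 1) × 100 on median survival of dying animals only, mean body weight change from day 1 to day 10 (g/mouse), and 90-day survivors.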

Mus musculus [3] = test: Antitumor activity was tested in mice and percent increase of life span at a dose of 50 ug/kg was reported; type: functional
Procedure, shortened: (§4)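 B16BL6 cells were cultured as monolayers, and 10⁶ cells were injected ip on day 0 into female BDF1 mice (4-6 weeks, 8 per group). Drug in dimethylacetamide was diluted in DMA/Cremophor/water (1:5:44) and 0.1 mL given ip on days 1, 5 and 9. %ILS came from median survival of dying animals; 90-day survivors were counted; mean weight change covered days 1-10.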

Mus musculus [4] = species on record: Mus musculus; test: Mean corpuscular haemoglobin concentration; type: functional
Procedure, shortened: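 Non-tumour-bearing female CDF1 mice, 10 per group. Drug was dissolved in DMSO, diluted in 30% DMSO/0.5% glucose, and given as a single ip dose on day 1. Blood was sampled on day 27 for WBC, platelet, RBC and MCHC measurements. Values are medians of 10 mice, with saline or vehicle controls.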

Mus musculus [5] = test: Antitumor activity was tested in mice and percent increase of life span at a dose of 100 ug/kg was reported; type: functional; procedure, shortened: as §4
Mus musculus [6] = test: Antitumor activity in BDF1 male mice bearing L1210 Leukemia at a dose of 70 ug/kg; type: functional
Procedure, shortened: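 Male BDF1 mice, 4-6 weeks old, 6 per group, were given 10⁵ L1210 cells ip on day 0. Drug in DMF was diluted in 30% DMSO/0.5% glucose and given ip on days 1, 5 and 9. %ILS = (T/C − 1) × 100 on median survival of dying animals only; 30-day survivors noted separately. Group weight change was taken from day 0 to the lowest-weight day.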

Mus musculus [7] = test: Antitumor activity in mice bearing B16BL6 melanoma at a dose of 100 ug/kg; survivors for 90 days was reported; type: functional; procedure, shortened: as §4
Mus musculus [8] = test: Antitumor activity in mice bearing B16BL6 melanoma at a dose of 50 ug/kg; survivors for 90 days was reported; type: functional; procedure, shortened: as §4
Mus musculus [9] = test: Antitumor activity in mice bearing L1210 Leukemia at a dose of 30 ug/kg; survivors for 60 days was reported; type: functional
Procedure, shortened: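 Female CDF1 mice, 10 per group, got 100 L1210 cells ip on day 0. Drug in DMSO was diluted with 30% DMSO in 0.5% glucose and dosed ip on days 1, 5 and 9. Long-term (60-day) survivors are given as percent of the group.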

Mus musculus [10] = species on record: Mus musculus; test: Mean body weight change between 1-10 days; type: functional; procedure, shortened: as §3
OVCAR-8 = test: Cytotoxicity against NCI tumor panel, OVCAR-8 ovarian cancer cell line; type: functional, cell-based; conditions: Homo sapiens; procedure, shortened: as §2
NCI-H522 = test: Cytotoxicity against NCI tumor panel, NCI-H522 non small-cell lung cancer cell line; type: functional, cell-based; conditions: Homo sapiens; procedure, shortened: as §2
NCI/ADR-RES = test: Cytotoxicity against NCI tumor panel, NCI/ADR-RES breast cancer cell line; type: functional, cell-based; conditions: Homo sapiens; procedure, shortened: as §2
NCI-H322M = test: Cytotoxicity against NCI tumor panel, NCI-H322M non small-cell lung cancer cell line; type: functional, cell-based; conditions: Homo sapiens; procedure, shortened: as §2
NCI-H460 = test: Cytotoxicity against NCI tumor panel, NCI-H460 non small-cell lung cancer cell line; type: functional, cell-based; conditions: Homo sapiens; procedure, shortened: as §2
OVCAR-3 = test: Cytotoxicity against NCI tumor panel, OVCAR-3 ovarian cancer cell line; type: functional, cell-based; conditions: Homo sapiens; procedure, shortened: as §2
SF-295 = test: Cytotoxicity against NCI tumor panel, SF-295 CNS cancer cell line; type: functional, cell-based; conditions: Homo sapiens; procedure, shortened: as §2
SNB-75 = test: Cytotoxicity against NCI tumor panel, SNB-75 CNS cancer cell line; type: functional, cell-based; conditions: Homo sapiens; procedure, shortened: as §2
SR = test: Cytotoxicity against NCI tumor panel, SR leukemia cell line; type: functional, cell-based; conditions: Homo sapiens; procedure, shortened: as §2
SK-MEL-2 = test: Cytotoxicity against NCI tumor panel,SK-MEL2 melanoma cancer cell line; type: functional, cell-based; conditions: Homo sapiens; procedure, shortened: as §2
SK-MEL-5 = test: Cytotoxicity against NCI tumor panel, SKMEL-5 melanoma cancer cell line; type: functional, cell-based; conditions: Homo sapiens; procedure, shortened: as §2
SF-268 = test: Cytotoxicity against NCI tumor panel, SF-268 CNS cancer cell line; type: functional, cell-based; conditions: Homo sapiens; procedure, shortened: as §2
TK-10 = test: Cytotoxicity against NCI tumor panel, TK10 renal cancer cell line; type: functional, cell-based; conditions: Homo sapiens; procedure, shortened: as §2
HCT-15 = test: Cytotoxicity against NCI tumor panel, HCT-15 colon cancer cell line; type: functional, cell-based; conditions: Homo sapiens; procedure, shortened: as §1
T47D = test: cytotoxicity against NCI tumor panel, T-47D breast cancer cell line; type: functional, cell-based; conditions: Homo sapiens; procedure, shortened: as §2
[11] = Minimal drug concentration necessary to inhibit incorporation of [3H]thymidine in U937 Leukemia cells; type: functional, cell-based, Homo sapiens
UACC-257 = test: Cytotoxicity against NCI tumor panel, UACC-257 melanoma cancer cell line; type: functional, cell-based; conditions: Homo sapiens; procedure, shortened: as §2
U-251 = test: Cytotoxicity against NCI tumor panel, U251 CNS cancer cell line; type: functional, cell-based; conditions: Homo sapiens; procedure, shortened: as §2
UACC-62 = test: Cytotoxicity against NCI tumor panel, UACC-62 melanoma cancer cell line; type: functional, cell-based; conditions: Homo sapiens; procedure, shortened: as §2
Mus musculus [12] = species on record: Mus musculus; test: Antitumor activity in mice bearing B16BL6 melanoma; survivors for 90 days was reported

CC(=O)Nc1ccc2[nH]c(C(=O)Nc3ccc4[nH]c(C(=O)N5CC(CCl)c6c5cc(O)c5ccccc65)cc4c3)cc2c1 (centres undefined)
IC50 (786-0): 1.66 nM | IC50 (A549): 1.49 nM | IC50 (A498): 3.95 nM | IC50 (ACHN): 1.28 nM | IC50 (CCRF-CEM): 3.14 nM | IC50 (COLO 205): 2.99 nM | IC50 (DU-145): 0.982 nM | IC50 (HCT-116): 0.495 nM | IC50 (K562): 3.76 nM | IC50 (M14): 1.48 nM | IC50 (LOX IMVI): 0.577 nM | IC50 (MDA-MB-435): 1.86 nM | Dose (Mus musculus [1]): 50 µg/kg | IC50 (MOLT-4): 0.375 nM | IC50 (MCF7): 0.476 nM | Dose (Mus musculus [2]): 100 µg/kg | ILS at 0.05 mg/kg (Mus musculus [3]): 59% | MCHC (Mus musculus [4]): 36.7 g/dL | ILS at 0.1 mg/kg (Mus musculus [5]): 91% | No. of survivors (Mus musculus [6]): 1 | No. of survivors (Mus musculus [7]): 1 | No. of survivors (Mus musculus [8]): 0 | % survivors (Mus musculus [9]): 40% | Weight (Mus musculus [10]): 1.1 g and 0.3 g and 0.9 g | IC50 (OVCAR-8): 1.6 nM | IC50 (NCI-H522): 0.238 nM | IC50 (NCI/ADR-RES): 8.56 nM | IC50 (NCI-H322M): 2.13 nM | IC50 (NCI-H460): 1.48 nM | IC50 (OVCAR-3): 3.51 nM | IC50 (SF-295): 2.64 nM | IC50 (SNB-75): 0.513 nM | IC50 (SR): 0.562 nM | IC50 (SK-MEL-2): 2.11 nM | IC50 (SK-MEL-5): 1.11 nM | IC50 (SF-268): 0.212 nM | IC50 (TK-10): 3.13 nM | IC50 (HCT-15): > 10 nM | IC50 (T47D): 1.68 nM | IC50 [11]: 0.4 nM | IC50 (UACC-257): 2.46 nM | IC50 (U-251): 0.719 nM | IC50 (UACC-62): 0.419 nM | No. of survivors (Mus musculus [12]): 0

Source: ChEMBL document CHEMBL1133719, “Synthesis and preliminary biological evaluations of CC-1065 analogues: effects of different linkers and terminal amides on biological activity” (J Med Chem, 2000)
